# Read-outs that look alike come from different tables or passages of the source. Marks after values point to notes of the source that are not given here.
# Tests used:
# Abcb1a/b [1] = target: T1, Abcb1a/b (Mus musculus, UniProt P21447); details: Abcb1a/b^(-/-) and Abcb1a/b^(-/-)Abcg2^(-/-) mice; ref Liu et al., 2012; cited from earlier work
# [2] = rat plasma; ref Liu et al., 2014; cited from earlier work
# [3] = tolerability of co-injected pharmacologic dose of unlabeled Ko143; type: in vivo; details: wild-type mice, 10 mg/kg i.v. co-injected with radiotracer
# human ABCB1 = details: ref Weidner et al., 2015; cited from earlier work
# [4] = plasma concentration after i.v. administration; type: in vivo, mice; details: mouse, iv, 10 mg/kg
# [5] = mice, 1 h after i.v. 10 mg/kg; ref Zhang et al., 2011; cited from earlier work
# [6] = type: in vivo, mice
# How it was run: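 Female FVB wild-type mice under isoflurane had 60-min dynamic PET after tail-vein injection of radiotracer mixed with test compound (10 mg/kg) or its vehicle (4 mL/kg), versus radiotracer alone. Liver and kidney kuptake came from an integration plot over 0.3–3.5 min. kurine and kbile came from 4.5–45 min data, with biliary activity taken as gallbladder + duodenum + intestine. Extraction ratio = kuptake divided by assumed blood flow (liver 1.0, kidney 4.1 mL/min/g).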
# Abcg2 = target: T2, Abcg2 (Mus musculus, UniProt Q7TMS5); type: in vivo; details: Abcg2^(-/-) and Abcb1a/b^(-/-)Abcg2^(-/-) mice, microdose
# T2 sequence (Q7TMS5 1-657): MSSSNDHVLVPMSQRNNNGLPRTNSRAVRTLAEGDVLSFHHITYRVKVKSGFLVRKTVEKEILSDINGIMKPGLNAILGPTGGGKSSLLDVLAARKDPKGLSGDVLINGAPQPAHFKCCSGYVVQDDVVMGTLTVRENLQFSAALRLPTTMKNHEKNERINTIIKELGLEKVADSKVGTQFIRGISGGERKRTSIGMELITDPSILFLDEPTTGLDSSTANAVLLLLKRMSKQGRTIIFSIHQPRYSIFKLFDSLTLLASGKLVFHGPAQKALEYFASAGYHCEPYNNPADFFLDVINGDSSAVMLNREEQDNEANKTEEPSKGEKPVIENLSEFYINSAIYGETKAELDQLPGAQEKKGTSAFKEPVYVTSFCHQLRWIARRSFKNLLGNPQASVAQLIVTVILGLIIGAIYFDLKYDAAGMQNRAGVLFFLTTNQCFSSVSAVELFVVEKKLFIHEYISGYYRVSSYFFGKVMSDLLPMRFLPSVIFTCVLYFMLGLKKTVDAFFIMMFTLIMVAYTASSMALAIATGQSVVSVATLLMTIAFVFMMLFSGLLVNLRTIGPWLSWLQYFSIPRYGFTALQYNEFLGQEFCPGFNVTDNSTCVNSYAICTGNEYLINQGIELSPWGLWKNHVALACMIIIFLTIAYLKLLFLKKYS
# How it was run: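 Female FVB Abcg2(-/-), Abcb1a/b(-/-)Abcg2(-/-) and wild-type mice, 7–8 weeks old, under isoflurane, had 60-min dynamic PET started with a tail-vein i.v. microdose of radiotracer (26.6 ± 10.5 MBq, 0.1 mL). The kidney-to-urine rate constant kurine was derived from 4.5–45 min data, given as mean ± S.D. Knockouts were compared with wild-type by one-way ANOVA with Tukey's test.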
# [7] = radio-TLC analysis of radiolabeled metabolites in tissues and fluids; type: in vivo, mice; details: 20 min after i.v. injection
# How it was run: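 Female FVB wild-type and Abcb1a/b(-/-)Abcg2(-/-) mice, 7–8 weeks old, under isoflurane, given radiotracer i.v. (28.4 ± 4.1 MBq, 0.1 mL). At 20 min, blood was drawn from the retro-orbital sinus and the animals were killed. Plasma, liver, kidneys, brain, bile and urine were collected. Tissues were homogenised, proteins precipitated with acetonitrile, then spun at 12,000 g, 5 min, 4°C. Percent unchanged radiotracer was determined by radio-TLC.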
# Abcb1a/b [8] = target: T1, Abcb1a/b; type: in vivo; details: wild-type and Abcg2^(-/-) mice, microdose
# ABCB1 = details: ref Hugger et al., 2002, cited from earlier work
# [9] = wild-type mice, microdose i.v., integration plot 0.3-3.5 min
# T1 sequence (P21447 whole entry): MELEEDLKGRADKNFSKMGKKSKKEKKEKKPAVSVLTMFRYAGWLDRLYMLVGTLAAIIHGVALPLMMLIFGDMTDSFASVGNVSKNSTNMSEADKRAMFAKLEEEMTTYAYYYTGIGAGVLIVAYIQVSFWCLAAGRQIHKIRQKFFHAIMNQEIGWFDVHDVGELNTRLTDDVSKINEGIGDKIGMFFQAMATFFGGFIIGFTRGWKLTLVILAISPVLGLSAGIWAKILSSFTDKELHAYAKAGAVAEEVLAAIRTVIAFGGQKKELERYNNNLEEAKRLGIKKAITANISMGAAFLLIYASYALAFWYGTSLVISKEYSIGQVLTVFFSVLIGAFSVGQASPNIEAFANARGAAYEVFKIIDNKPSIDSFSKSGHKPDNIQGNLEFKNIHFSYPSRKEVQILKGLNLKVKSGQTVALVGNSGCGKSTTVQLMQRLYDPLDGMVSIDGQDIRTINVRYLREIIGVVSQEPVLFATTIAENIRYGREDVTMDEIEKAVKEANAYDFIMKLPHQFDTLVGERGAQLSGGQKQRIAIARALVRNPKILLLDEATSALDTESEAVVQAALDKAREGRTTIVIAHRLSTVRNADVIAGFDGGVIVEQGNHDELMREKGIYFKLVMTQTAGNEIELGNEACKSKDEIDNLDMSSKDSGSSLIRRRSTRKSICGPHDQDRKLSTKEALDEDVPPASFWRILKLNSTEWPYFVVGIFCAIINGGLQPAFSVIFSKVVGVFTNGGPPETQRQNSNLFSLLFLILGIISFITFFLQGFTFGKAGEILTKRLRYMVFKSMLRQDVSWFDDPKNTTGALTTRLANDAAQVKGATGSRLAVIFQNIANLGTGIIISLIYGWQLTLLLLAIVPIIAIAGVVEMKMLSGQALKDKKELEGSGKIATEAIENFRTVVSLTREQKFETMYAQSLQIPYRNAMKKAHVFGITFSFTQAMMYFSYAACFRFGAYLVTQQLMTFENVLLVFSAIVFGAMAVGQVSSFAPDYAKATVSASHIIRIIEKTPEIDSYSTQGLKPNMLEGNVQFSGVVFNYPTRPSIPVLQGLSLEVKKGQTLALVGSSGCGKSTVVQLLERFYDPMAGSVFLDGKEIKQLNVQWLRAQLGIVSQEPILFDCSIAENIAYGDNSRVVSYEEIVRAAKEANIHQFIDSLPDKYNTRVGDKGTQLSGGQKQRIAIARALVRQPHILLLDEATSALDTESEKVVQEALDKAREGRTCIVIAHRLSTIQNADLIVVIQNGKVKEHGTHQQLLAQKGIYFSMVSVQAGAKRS
compound,measurement,setting,value
"COc1ccc2c3c([nH]c2c1)[C@H](CC(C)C)N1C(=O)[C@H](CCC(=O)OC(C)(C)C)NC(=O)[C@@H]1C3 [Ko143, (3S,6S,12aS)-1,2,3,4,6,7,12,12a-octahydro-9-methoxy-6-(2-methylpropyl)-1,4-dioxopyrazino[1’,2’:1,6]pyrido[3,4-b]indole-3-propanoic acid 1,1-dimethylethyl ester]","brain concentrations, fold higher than in Abcg2^(-/-) mice",Abcb1a/b [1],about 3 fold
same,unbound fraction in plasma,[2],0.0293
same,tolerability,[3],well tolerated
same,effect on human ABCB1 ATPase activity,human ABCB1,stimulated
same,concentration at 1 h,[4],12 nM
same,plasma concentration,[5],420 nM
CC(C)C[C@H]1c2[nH]c3cc(O[11CH3])ccc3c2C[C@H]2C(=O)N[C@@H](CCC(=O)OC(C)(C)C)C(=O)N21 [[^11C]Ko143],"kbile, fold lower than with [^11C]Ko143 alone",[6]; wild-type mice co-injected with Ko143 vehicle,2.4 fold
same,"kbile, fold lower than with [^11C]Ko143 alone",[6]; wild-type mice co-injected with unlabeled Ko143 (10 mg/kg),1.9 fold
same,kurine,[6]; wild-type mice co-injected with unlabeled Ko143 (10 mg/kg) or Ko143 vehicle,almost decreased to zero
same,"mean kuptake, kidney",[6]; [9],0.262 mL/min/g tissue
same,"mean kuptake, liver",[6]; [9],0.689 mL/min/g tissue
same,kurine compared with wild-type mice,Abcg2,significantly lower
same,"Percentage of unchanged radiotracer, Bile",[7]; Abcb1a/b^(-/-)Abcg2^(-/-) mice,1.5 ± 1.0%
same,"Percentage of unchanged radiotracer, Brain",[7]; Abcb1a/b^(-/-)Abcg2^(-/-) mice,73.2 ± 2.4 ^a %
same,"Percentage of unchanged radiotracer, Kidney",[7]; Abcb1a/b^(-/-)Abcg2^(-/-) mice,21.6 ± 2.0%
same,"Percentage of unchanged radiotracer, Liver",[7]; Abcb1a/b^(-/-)Abcg2^(-/-) mice,16.0 ± 1.8%
same,"Percentage of unchanged radiotracer, Plasma",[7]; Abcb1a/b^(-/-)Abcg2^(-/-) mice,34.7 ± 0.4%
same,"Percentage of unchanged radiotracer, Bile",[7]; wild-type mice,15.2 ± 21.0%
same,"Percentage of unchanged radiotracer, Brain",[7]; wild-type mice,51.5 ± 13.9%
same,"Percentage of unchanged radiotracer, Kidney",[7]; wild-type mice,35.6 ± 9.6%
same,"Percentage of unchanged radiotracer, Liver",[7]; wild-type mice,17.4 ± 2.7%
same,"Percentage of unchanged radiotracer, Plasma",[7]; wild-type mice,36.0 ± 1.5%
same,"brain concentration-time curves, fold lower than in Abcb1a/b^(-/-) and Abcb1a/b^(-/-)Abcg2^(-/-) mice",Abcb1a/b [8],approximately 2 fold
polyethylene glycol 300 [PEG300],inhibition of ABCB1 activity,"ABCB1; 20% v/v, Caco-2 and MDR1-MDCK cell monolayers",almost complete in vitro inhibition
polysorbate 80,inhibition of ABCB1 activity,"ABCB1; 0.05% w/v, Caco-2 cells",only partially inhibited

# Reference: article PMC5884419 (European journal of pharmaceutical sciences : official …, 2018)
